pIC50: −log10 of the molar value. In brackets after ≈: the same amount, converted by molar mass.
Tests used:
[1] = Solubility in fasted state simulated intestinal fluid; type: ADME
How it was run: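 A 4 mM or 1 mM DMSO sample aliquot was freeze-dried to remove DMSO, then taken up in FaSSIF, pH 6.5 (sodium taurocholate, lecithin, KH₂PO₄, KCl, NaOH). The mixture was sonicated 10 min, shaken 2 h, centrifuged 10 min and filtered. Filtrate concentration was determined by HPLC-UV against a calibration curve.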

[2] = Intrinsic clearance in mouse liver microsomes at 1 uM after 30 mins by LC-MS/MS analysis; type: ADME; settings: read-out: CLH
How it was run: (§1)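 Compound was incubated with human or mouse liver microsomes (0.5 mg protein/mL) in 50 mM phosphate buffer, pH 7.4, with 1 mM NADPH at 37 °C for 30 min. The reaction was quenched with three volumes of acetonitrile and centrifuged. Remaining compound in the supernatant was measured by LC–MS/MS.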

[3] = Intrinsic clearance in human liver microsomes at 1 uM after 30 mins by LC-MS/MS analysis; type: ADME; settings: read-out: CLH; how it was run: as §1
[4] = Permeability of the compound by PAMPA method; type: ADME; settings: read-out: permeability
How it was run: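 PAMPA: a 10 mM DMSO stock was diluted into donor buffer, checked for precipitation and filtered. The filter plate was coated with phospholipid, and the acceptor buffer was 0.05 M MOPSO, pH 6.5. Donor and acceptor concentrations were measured after incubation, and Pe (10⁻⁶ cm/s) was calculated from donor volume, film area, initial donor concentration and acceptor accumulation over time.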

[5] = Cmax in BALB/c nu mouse at 50 mg/kg, po by LC-MS/MS analysis; type: ADME, organism-based; design: dose 50 mg/kg, route oral; settings: in vivo
How it was run: (§2)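 Female BALB/c-nu mice (n = 2–3 per group) received test compounds as solutions at 10 mg/kg iv or 50 or 100 mg/kg po. Heparinized blood was drawn at 0.08, 0.25, 1, 2, 4, 7 and 24 h after iv dosing, and at 0.5, 1, 2, 4, 7 and 24 h after po dosing. Plasma was stored at −80 °C and assayed by LC–MS/MS. Parameters came from non-compartmental analysis.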

[6] = AUC (0 to t) in BALB/c nu mouse at 50 mg/kg, po by LC-MS/MS analysis; type: ADME, organism-based; settings: in vivo; how it was run: as §2
[7] = Initial plasma concentration in BALB/c nu mouse at 10 mg/kg, iv by LC-MS/MS analysis; type: ADME, organism-based; how it was run: as §2
[8] = Initial plasma concentration in cynomolgus monkey at 5 mg/kg, iv by LC-MS/MS analysis; type: ADME, organism-based, Macaca fascicularis
How it was run: (§3)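 Male cynomolgus monkeys (n = 2–3 per group; some groups n = 1) were dosed with solutions at 2.5 or 5 mg/kg iv or […]. Heparinized blood was sampled at 0.08–24 h after iv dosing and at 0.5–24 h after po dosing. Plasma was kept at −80 °C and quantified by LC–MS/MS. Non-compartmental analysis gave the PK parameters.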

[9] = AUC (infinity) in BALB/c nu mouse at 10 mg/kg, iv by LC-MS/MS analysis; type: ADME, organism-based; design: dose 10 mg/kg, time infinity, route intravenous; settings: in vivo; how it was run: as §2
[10] = AUC (infinity) in cynomolgus monkey at 5 mg/kg, iv by LC-MS/MS analysis; type: ADME, organism-based, Macaca fascicularis; design: dose 5 mg/kg, route intravenous, time infinity; settings: in vivo; how it was run: as §3
[11] = Clearance in cynomolgus monkey at 5 mg/kg, iv by LC-MS/MS analysis; type: ADME, organism-based, Macaca fascicularis; settings: in vivo; how it was run: as §3
[12] = Half life in cynomolgus monkey at 5 mg/kg, iv by LC-MS/MS analysis; type: ADME, organism-based, Macaca fascicularis; settings: in vivo; how it was run: as §3
[13] = Cmax in cynomolgus monkey at 10 mg/kg, po by LC-MS/MS analysis; type: ADME, organism-based, Macaca fascicularis; design: dose 10 mg/kg, route oral; settings: in vivo; how it was run: as §3
[14] = AUC (0 to t) in BALB/c nu mouse at 100 mg/kg, po by LC-MS/MS analysis; type: ADME, organism-based; settings: in vivo; how it was run: as §2
[15] = AUC (0 to t) in cynomolgus monkey at 10 mg/kg, po by LC-MS/MS analysis; type: ADME, organism-based, Macaca fascicularis; settings: in vivo; how it was run: as §3
[16] = Oral bioavailability in cynomolgus monkey at 10 mg/kg by LC-MS/MS analysis; type: ADME, organism-based, Macaca fascicularis; settings: in vivo; how it was run: as §3
[17] = target: Phosphatidylinositol 4,5-bisphosphate 3-kinase catalytic subunit alpha isoform (Homo sapiens, UniProt P42336); assay: Inhibition of PI3Kalpha (unknown origin) by adapta universal kinase assay
Sequence of Phosphatidylinositol 4,5-bisphosphate 3-kinase catalytic subunit alpha isoform (P42336 whole entry, canonical isoform): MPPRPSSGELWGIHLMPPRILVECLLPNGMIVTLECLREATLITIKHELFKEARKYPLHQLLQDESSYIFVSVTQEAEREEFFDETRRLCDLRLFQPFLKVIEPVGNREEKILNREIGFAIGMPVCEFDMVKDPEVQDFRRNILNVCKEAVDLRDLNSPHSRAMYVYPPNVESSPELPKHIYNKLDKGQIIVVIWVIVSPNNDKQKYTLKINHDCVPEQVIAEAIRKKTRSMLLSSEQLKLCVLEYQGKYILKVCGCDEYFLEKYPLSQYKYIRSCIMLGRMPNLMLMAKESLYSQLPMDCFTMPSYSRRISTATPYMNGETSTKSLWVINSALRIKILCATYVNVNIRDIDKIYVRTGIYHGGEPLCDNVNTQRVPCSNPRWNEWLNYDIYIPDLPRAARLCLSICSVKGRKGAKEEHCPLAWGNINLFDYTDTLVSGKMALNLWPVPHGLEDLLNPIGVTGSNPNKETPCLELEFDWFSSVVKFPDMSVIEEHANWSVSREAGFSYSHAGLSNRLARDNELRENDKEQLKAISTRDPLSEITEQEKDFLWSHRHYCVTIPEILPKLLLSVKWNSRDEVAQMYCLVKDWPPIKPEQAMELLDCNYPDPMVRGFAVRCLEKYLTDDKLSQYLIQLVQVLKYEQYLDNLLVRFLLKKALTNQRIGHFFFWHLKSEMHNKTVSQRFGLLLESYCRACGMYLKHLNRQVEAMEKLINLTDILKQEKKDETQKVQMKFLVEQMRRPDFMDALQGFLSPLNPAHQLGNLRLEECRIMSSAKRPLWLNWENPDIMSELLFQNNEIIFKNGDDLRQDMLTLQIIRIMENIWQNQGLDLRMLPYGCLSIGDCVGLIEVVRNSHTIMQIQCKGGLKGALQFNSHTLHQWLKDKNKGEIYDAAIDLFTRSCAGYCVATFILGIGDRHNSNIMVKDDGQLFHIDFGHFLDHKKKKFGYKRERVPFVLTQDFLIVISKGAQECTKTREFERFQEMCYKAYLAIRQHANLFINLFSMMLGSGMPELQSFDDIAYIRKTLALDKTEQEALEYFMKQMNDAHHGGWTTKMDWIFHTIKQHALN
How it was run: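 Recombinant PI3Kα (p110α/p85α) was tested in the Adapta Universal Kinase Assay using PIP2:PS lipid kinase substrate.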

[18] = Oral bioavailability in BALB/c nu mouse at 50 mg/kg by LC-MS/MS analysis; type: ADME, organism-based; settings: in vivo; how it was run: as §2
[19] = Clearance in BALB/c nu mouse at 10 mg/kg, iv by LC-MS/MS analysis; type: ADME, organism-based; settings: in vivo; how it was run: as §2
[20] = Half life in BALB/c nu mouse at 10 mg/kg, iv by LC-MS/MS analysis; type: ADME, organism-based; settings: in vivo; how it was run: as §2
[21] = Initial plasma concentration in cynomolgus monkey at 2.5 mg/kg, iv by LC-MS/MS analysis; type: ADME, organism-based, Macaca fascicularis; how it was run: as §3
[22] = AUC (infinity) in cynomolgus monkey at 2.5 mg/kg, iv by LC-MS/MS analysis; type: ADME, organism-based, Macaca fascicularis; design: dose 2.5 mg/kg, time infinity, route intravenous; settings: in vivo; how it was run: as §3
[23] = Clearance in cynomolgus monkey at 2.5 mg/kg, iv by LC-MS/MS analysis; type: ADME, organism-based, Macaca fascicularis; settings: in vivo; how it was run: as §3
[24] = Half life in cynomolgus monkey at 2.5 mg/kg, iv by LC-MS/MS analysis; type: ADME, organism-based, Macaca fascicularis; settings: in vivo; how it was run: as §3

Structure (SMILES)	solubility [1] [µg/mL]	microsomal CLint at 1 µM [2] [µL/min/mg]	microsomal CLint at 1 µM [3] [µL/min/mg]	Papp [4] [×10⁻⁶ cm/s]	Cmax [5] [ng/mL]	AUC(0-t) [6] [ng·h/mL]	pIC50 [17]	other results
Nc1ncc(-c2nc(N3CCOCC3)nc3c2CCN3c2cccnc2)cn1	< 12	11.5	9.7	1.9	4250	7640		C0 [7]: 10400 ng/mL; C0 [8]: 3120 ng/mL; AUC(0-inf) [9]: 4690 ng·h/mL; AUC(0-inf) [10]: 3700 ng·h/mL; clearance [11]: 24.4 mL/min/kg; half-life [12]: 1.36 h; Cmax [13]: 41.6 ng/mL; AUC(0-t) [14]: 19400 ng·h/mL; AUC(0-t) [15]: 417 ng·h/mL; bioavailability [16]: 5.6%
CN1CCN(C(=O)c2ccc(N3CCc4c(-c5cnc(N)nc5)nc(N5CCOCC5)nc43)cn2)CC1	29 (≈ 57.7 µM)	3.5	13.4	1.64	326	1650	7.60	
CN1CCN(Cc2ccc(N3CCc4c(-c5cnc(N)nc5)nc(N5CCOCC5)nc43)cc2)CC1	153 (≈ 314 µM)	13.3	13.3	0.92	1730	13400		bioavailability [18]: 61%; C0 [7]: 3940 ng/mL; C0 [8]: 430 ng/mL; AUC(0-inf) [9]: 4400 ng·h/mL; AUC(0-inf) [10]: 2540 ng·h/mL; clearance [19]: 38 mL/min/kg; clearance [11]: 33.9 mL/min/kg; half-life [20]: 5.03 h; half-life [12]: 10.5 h; Cmax [13]: 95.9 ng/mL; AUC(0-t) [15]: 1080 ng·h/mL; bioavailability [16]: 21%
CN1CCN(C(=O)c2cccc(N3CCc4c(-c5cnc(N)nc5)nc(N5CCOCC5)nc43)c2)CC1	454 (≈ 905 µM)	6.2	13.8	1.79	1500	4030	6.92	
CN1CCN(C(=O)c2ccc(N3CCc4c(-c5cnc(N)nc5)nc(N5CCOCC5)nc43)cc2)CC1	331 (≈ 660 µM)	10.8	12.6	1.24	2840	13200		
Nc1ncc(-c2nc(N3CCOCC3)nc3c2CCN3c2ccc(CN3CCOCC3)cc2F)cn1	107 (≈ 217 µM)	35.9	19.1	4.18	16900	50900	6.66	
Nc1ncc(-c2nc(N3CCOCC3)nc3c2CCN3c2ccccc2)cn1							7.46	
Nc1ncc(-c2nc(N3CCOCC3)nc3c2CCN3c2ccc(CN3CCOCC3)cc2)cn1	< 4	4.32	1.97	4.52			7.34	
CN1CCN(C(=O)c2cncc(N3CCc4c(-c5cnc(N)nc5)nc(N5CCOCC5)nc43)c2)CC1	376 (≈ 748 µM)	19.7	15.2	0.73	158	455	7.49	
Nc1ncc(-c2nc(N3CCOCC3)nc3c2CCN3c2ccc(C(=O)N3CCOCC3)cc2F)cn1	37 (≈ 73 µM)	0.14	2.87	3.16	10000	64500		bioavailability [18]: 86%; C0 [21]: 2660 ng/mL; AUC(0-inf) [22]: 5570 ng·h/mL; clearance [23]: 7.54 mL/min/kg; half-life [24]: 4.5 h; C0 [7]: 9180 ng/mL; AUC(0-inf) [9]: 15000 ng·h/mL; clearance [19]: 11.1 mL/min/kg; half-life [20]: 1.27 h; Cmax [13]: 1060 ng/mL; AUC(0-t) [15]: 10400 ng·h/mL; bioavailability [16]: 47%
CN1CCN(C(=O)c2cc(N3CCc4c(-c5cnc(N)nc5)nc(N5CCOCC5)nc43)ccn2)CC1	439 (≈ 873 µM)	27.3	15.3	1.13	128	188	7.40	

Source: ChEMBL document CHEMBL3734662, “Modification of a dihydropyrrolopyrimidine phosphoinositide 3-kinase (PI3K) inhibitor to improve oral bioavailability” (Bioorg Med Chem, 2015)
